Laboratory results published in ChEMBL document CHEMBL1275458, “First molecular characterization of group B streptococci with reduced penicillin susceptibility” (2008).
Converted amounts (≈) assume the structure as drawn.

Tested on: Streptococcus agalactiae
Assay: Antimicrobial activity against penicillin-resistant Streptococcus agalactiae B503 by agar dilution method
Format: functional
Outline: (§1)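 Agar dilution MICs run per the CLSI recommendation. S. pneumoniae ATCC 49619 was included as the quality control strain. β-lactams tested were penicillin G, penicillin V, ampicillin, oxacillin, cefazolin, cefepime, cefotaxime, ceftizoxime and meropenem. Test strains were S. agalactiae clinical sputum isolates and ATCC strains BAA-611 and 12403.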

Row | SMILES | MIC [µg/mL]
1 | CC1(C)S[C@@H]2[C@H](NC(=O)Cc3ccccc3)C(=O)N2[C@H]1C(=O)O [PENICILLIN G] | 0.25 (≈ 0.748 µM)
2 | Cc1nnc(SCC2=C(C(=O)O)N3C(=O)[C@@H](NC(=O)Cn4cnnn4)[C@H]3SC2)s1 [CEFAZOLIN] | 0.5 (≈ 1.1 µM)

Tested on: Streptococcus pneumoniae
Assay: Antimicrobial activity against Streptococcus pneumoniae ATCC 49619 by agar dilution method
Format: functional
Outline: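 MIC by agar dilution per CLSI recommendations. The strain is a penicillin-susceptible S. pneumoniae quality-control strain, run alongside the clinical GBS isolates. β-lactams tested were penicillin G, penicillin V, ampicillin, oxacillin, cefazolin, cefepime, cefotaxime, ceftizoxime and meropenem.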

Row | SMILES | MIC [µg/mL]
3 | CC1(C)S[C@@H]2[C@H](NC(=O)Cc3ccccc3)C(=O)N2[C@H]1C(=O)O [PENICILLIN G] | 0.25 (≈ 0.748 µM)
4 | Cc1nnc(SCC2=C(C(=O)O)N3C(=O)[C@@H](NC(=O)Cn4cnnn4)[C@H]3SC2)s1 [CEFAZOLIN] | 1 (≈ 2.2 µM)

Tested on: Streptococcus agalactiae
Assay: Antimicrobial activity against penicillin-resistant Streptococcus agalactiae B10 by agar dilution method
Format: functional
Outline: as §1

Row | SMILES | MIC [µg/mL]
5 | CC1(C)S[C@@H]2[C@H](NC(=O)Cc3ccccc3)C(=O)N2[C@H]1C(=O)O [PENICILLIN G] | 0.5 (≈ 1.5 µM)
6 | Cc1nnc(SCC2=C(C(=O)O)N3C(=O)[C@@H](NC(=O)Cn4cnnn4)[C@H]3SC2)s1 [CEFAZOLIN] | 1 (≈ 2.2 µM)

Tested on: Streptococcus agalactiae
Assay: Antimicrobial activity against penicillin-resistant Streptococcus agalactiae ATCC BAA-611 harboring PBP-2X V405A mutant gene by agar dilution method
Format: functional
Outline: as §1

Row | SMILES | MIC [µg/mL]
7 | CC1(C)S[C@@H]2[C@H](NC(=O)Cc3ccccc3)C(=O)N2[C@H]1C(=O)O [PENICILLIN G] | 0.25 (≈ 0.748 µM)
8 | Cc1nnc(SCC2=C(C(=O)O)N3C(=O)[C@@H](NC(=O)Cn4cnnn4)[C@H]3SC2)s1 [CEFAZOLIN] | 0.5 (≈ 1.1 µM)

Tested on: Streptococcus agalactiae
Assay: Antimicrobial activity against penicillin-resistant Streptococcus agalactiae B6 by agar dilution method
Format: functional
Outline: as §1

Row | SMILES | MIC [µg/mL]
9 | CC1(C)S[C@@H]2[C@H](NC(=O)Cc3ccccc3)C(=O)N2[C@H]1C(=O)O [PENICILLIN G] | 0.25 (≈ 0.748 µM)
10 | Cc1nnc(SCC2=C(C(=O)O)N3C(=O)[C@@H](NC(=O)Cn4cnnn4)[C@H]3SC2)s1 [CEFAZOLIN] | 1 (≈ 2.2 µM)

Tested on: Streptococcus agalactiae
Assay: Antimicrobial activity against penicillin-resistant Streptococcus agalactiae B514 by agar dilution method
Format: functional
Outline: as §1

Row | SMILES | MIC [µg/mL]
11 | CC1(C)S[C@@H]2[C@H](NC(=O)Cc3ccccc3)C(=O)N2[C@H]1C(=O)O [PENICILLIN G] | 0.25 (≈ 0.748 µM)
12 | Cc1nnc(SCC2=C(C(=O)O)N3C(=O)[C@@H](NC(=O)Cn4cnnn4)[C@H]3SC2)s1 [CEFAZOLIN] | 1 (≈ 2.2 µM)

Tested on: Streptococcus agalactiae
Assay: Antimicrobial activity against penicillin-resistant Streptococcus agalactiae B68 by agar dilution method
Format: functional
Outline: as §1

Row | SMILES | MIC [µg/mL]
13 | CC1(C)S[C@@H]2[C@H](NC(=O)Cc3ccccc3)C(=O)N2[C@H]1C(=O)O [PENICILLIN G] | 0.5 (≈ 1.5 µM)
14 | Cc1nnc(SCC2=C(C(=O)O)N3C(=O)[C@@H](NC(=O)Cn4cnnn4)[C@H]3SC2)s1 [CEFAZOLIN] | 0.5 (≈ 1.1 µM)

Tested on: Streptococcus agalactiae
Assay: Antimicrobial activity against penicillin-resistant Streptococcus agalactiae B7 by agar dilution method
Format: functional
Outline: as §1

Row | SMILES | MIC [µg/mL]
15 | CC1(C)S[C@@H]2[C@H](NC(=O)Cc3ccccc3)C(=O)N2[C@H]1C(=O)O [PENICILLIN G] | 0.25 (≈ 0.748 µM)
16 | Cc1nnc(SCC2=C(C(=O)O)N3C(=O)[C@@H](NC(=O)Cn4cnnn4)[C@H]3SC2)s1 [CEFAZOLIN] | 0.5 (≈ 1.1 µM)

Tested on: Streptococcus agalactiae
Assay: Antimicrobial activity against penicillin-resistant Streptococcus agalactiae B12 by agar dilution method
Format: functional
Outline: as §1

Row | SMILES | MIC [µg/mL]
17 | CC1(C)S[C@@H]2[C@H](NC(=O)Cc3ccccc3)C(=O)N2[C@H]1C(=O)O [PENICILLIN G] | 0.25 (≈ 0.748 µM)
18 | Cc1nnc(SCC2=C(C(=O)O)N3C(=O)[C@@H](NC(=O)Cn4cnnn4)[C@H]3SC2)s1 [CEFAZOLIN] | 1 (≈ 2.2 µM)

Tested on: Streptococcus agalactiae
Assay: Antimicrobial activity against penicillin-resistant Streptococcus agalactiae B502 by agar dilution method
Format: functional
Outline: as §1

Row | SMILES | MIC [µg/mL]
19 | CC1(C)S[C@@H]2[C@H](NC(=O)Cc3ccccc3)C(=O)N2[C@H]1C(=O)O [PENICILLIN G] | 0.5 (≈ 1.5 µM)
20 | Cc1nnc(SCC2=C(C(=O)O)N3C(=O)[C@@H](NC(=O)Cn4cnnn4)[C@H]3SC2)s1 [CEFAZOLIN] | 0.5 (≈ 1.1 µM)

Tested on: Streptococcus agalactiae
Assay: Antimicrobial activity against penicillin-resistant Streptococcus agalactiae B60 by agar dilution method
Format: functional
Outline: as §1

Row | SMILES | MIC [µg/mL]
21 | CC1(C)S[C@@H]2[C@H](NC(=O)Cc3ccccc3)C(=O)N2[C@H]1C(=O)O [PENICILLIN G] | 0.25 (≈ 0.748 µM)
22 | Cc1nnc(SCC2=C(C(=O)O)N3C(=O)[C@@H](NC(=O)Cn4cnnn4)[C@H]3SC2)s1 [CEFAZOLIN] | 1 (≈ 2.2 µM)

Tested on: Streptococcus agalactiae
Assay: Antimicrobial activity against penicillin-resistant Streptococcus agalactiae B40 by agar dilution method
Format: functional
Outline: as §1

Row | SMILES | MIC [µg/mL]
23 | CC1(C)S[C@@H]2[C@H](NC(=O)Cc3ccccc3)C(=O)N2[C@H]1C(=O)O [PENICILLIN G] | 0.5 (≈ 1.5 µM)
24 | Cc1nnc(SCC2=C(C(=O)O)N3C(=O)[C@@H](NC(=O)Cn4cnnn4)[C@H]3SC2)s1 [CEFAZOLIN] | 1 (≈ 2.2 µM)

Tested on: Streptococcus agalactiae
Assay: Antimicrobial activity against penicillin-susceptible Streptococcus agalactiae ATCC 12403 by agar dilution method

Row | SMILES | MIC [µg/mL]
25 | CC1(C)S[C@@H]2[C@H](NC(=O)Cc3ccccc3)C(=O)N2[C@H]1C(=O)O [PENICILLIN G] | 0.06 (≈ 0.179 µM)
26 | Cc1nnc(SCC2=C(C(=O)O)N3C(=O)[C@@H](NC(=O)Cn4cnnn4)[C@H]3SC2)s1 [CEFAZOLIN] | 0.12 (≈ 0.264 µM)

Tested on: Streptococcus agalactiae
Assay: Antimicrobial activity against penicillin-resistant Streptococcus agalactiae B513 by agar dilution method
Format: functional
Outline: as §1

Row | SMILES | MIC [µg/mL]
27 | CC1(C)S[C@@H]2[C@H](NC(=O)Cc3ccccc3)C(=O)N2[C@H]1C(=O)O [PENICILLIN G] | 1 (≈ 2.99 µM)
28 | Cc1nnc(SCC2=C(C(=O)O)N3C(=O)[C@@H](NC(=O)Cn4cnnn4)[C@H]3SC2)s1 [CEFAZOLIN] | 1 (≈ 2.2 µM)

Tested on: Streptococcus agalactiae
Assay: Antimicrobial activity against penicillin-susceptible Streptococcus agalactiae ATCC BAA-611 by agar dilution method

Row | SMILES | MIC [µg/mL]
29 | CC1(C)S[C@@H]2[C@H](NC(=O)Cc3ccccc3)C(=O)N2[C@H]1C(=O)O [PENICILLIN G] | 0.06 (≈ 0.179 µM)
30 | Cc1nnc(SCC2=C(C(=O)O)N3C(=O)[C@@H](NC(=O)Cn4cnnn4)[C@H]3SC2)s1 [CEFAZOLIN] | 0.12 (≈ 0.264 µM)

Tested on: Streptococcus agalactiae
Assay: Antimicrobial activity against penicillin-resistant Streptococcus agalactiae B516 by agar dilution method
Format: functional
Outline: as §1

Row | SMILES | MIC [µg/mL]
31 | CC1(C)S[C@@H]2[C@H](NC(=O)Cc3ccccc3)C(=O)N2[C@H]1C(=O)O [PENICILLIN G] | 0.25 (≈ 0.748 µM)
32 | Cc1nnc(SCC2=C(C(=O)O)N3C(=O)[C@@H](NC(=O)Cn4cnnn4)[C@H]3SC2)s1 [CEFAZOLIN] | 0.5 (≈ 1.1 µM)

Tested on: Streptococcus agalactiae
Assay: Antimicrobial activity against penicillin-resistant Streptococcus agalactiae B8 by agar dilution method
Format: functional
Outline: as §1

Row | SMILES | MIC [µg/mL]
33 | CC1(C)S[C@@H]2[C@H](NC(=O)Cc3ccccc3)C(=O)N2[C@H]1C(=O)O [PENICILLIN G] | 0.25 (≈ 0.748 µM)
34 | Cc1nnc(SCC2=C(C(=O)O)N3C(=O)[C@@H](NC(=O)Cn4cnnn4)[C@H]3SC2)s1 [CEFAZOLIN] | 1 (≈ 2.2 µM)

Tested on: Streptococcus agalactiae
Assay: Antimicrobial activity against penicillin-resistant Streptococcus agalactiae ATCC BAA-611 harboring PBP-2X Q557E mutant gene by agar dilution method
Format: functional
Outline: as §1

Row | SMILES | MIC [µg/mL]
35 | CC1(C)S[C@@H]2[C@H](NC(=O)Cc3ccccc3)C(=O)N2[C@H]1C(=O)O [PENICILLIN G] | 0.5 (≈ 1.5 µM)
36 | Cc1nnc(SCC2=C(C(=O)O)N3C(=O)[C@@H](NC(=O)Cn4cnnn4)[C@H]3SC2)s1 [CEFAZOLIN] | 2 (≈ 4.4 µM)

Tested on: Streptococcus agalactiae
Assay: Antimicrobial activity against penicillin-resistant Streptococcus agalactiae B1 by agar dilution method
Format: functional
Outline: as §1

Row | SMILES | MIC [µg/mL]
37 | CC1(C)S[C@@H]2[C@H](NC(=O)Cc3ccccc3)C(=O)N2[C@H]1C(=O)O [PENICILLIN G] | 0.5 (≈ 1.5 µM)
38 | Cc1nnc(SCC2=C(C(=O)O)N3C(=O)[C@@H](NC(=O)Cn4cnnn4)[C@H]3SC2)s1 [CEFAZOLIN] | 2 (≈ 4.4 µM)
